Source: ChEMBL document CHEMBL5653630, “Activation of the p53-MDM4 regulatory axis defines the anti-tumour response to PRMT5 inhibition through its role in regulating cellular splicing” (Sci Rep, 2018)
Calls of active or inactive are those of the source. The rule behind the calls is not given here.

What was measured:
Z-138 [1] = test: Induction of cell cycle arrest in human Z138 cells assessed as decrease in 4n cell population measured upto 1000 nM measured for 2 to 5 days by propidium iodide staining based flow cytometric analysis; format: functional; settings: time 2-5 day
Z-138 [2] = test: Antitumor activity against human Z138 cells xenografted in po dosed mouse measured for 21 days; format: functional, organism-based; settings: dose lower […], dose upper 200.0 mg/kg, time 21.0 day
Z-138 [3] = test: Induction of cell cycle arrest in human Z138 cells assessed as accumulation of cells at G1 phase cells measured upto 1000 nM by propidium iodide staining based flow cytometric analysis; format: functional; settings: time 1-10 day, TDE = time-dependent effect
[4] = Antiproliferative activity against human RKOAS451 cells assessed as cell growth inhibition incubated for 10 days; format: functional; settings: RKOAS451, 240 h, time 10 day
BPH-1 = test: Antiproliferative activity against human BPH-1 cells assessed as cell growth inhibition incubated for 10 days; format: functional; settings: BPH-1, 240 h, time 10 day
Outline: (§1)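 Cells kept in RPMI-1640 with 10% FBS, 2 mM L-alanyl-L-glutamine and 1 mM Na pyruvate (or a special medium) at 37°C, 5% CO2. Compound added 24 h after seeding, 10 concentrations in 3.16-fold dilution, 0.1% DMSO final. Medium replaced and cells re-dosed at 168 h; 240 h incubation. Nuclei fixed, dye-stained and imaged. gIC50 = growth midway between untreated and time-zero cell counts, from a 4-parameter fit.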

[5] = Antiproliferative activity against human OCUG-1 cells assessed as cell growth inhibition incubated for 10 days; format: functional; settings: OCUG-1, 240 h, time 10 day
SW900 = test: Antiproliferative activity against human SW900 cells assessed as cell growth inhibition incubated for 10 days; format: functional; settings: SW900, 240 h, time 10 day
DMS-53 = test: Antiproliferative activity against human DMS-53 cells assessed as cell growth inhibition incubated for 10 days; format: functional; settings: DMS-53, 240 h, time 10 day
Outline: (§2)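 Outsourced panel run in 384-well plates. Cells were grown in RPMI-1640/10% FBS or a special medium at 37°C, 5% CO2. Compound was added 24 h after seeding as a 10-point, 3.16-fold series in 0.1% DMSO. Medium was refreshed and cells re-dosed at 168 h, with a time-zero plate kept. At 240 h cells were fixed, nuclei stained and imaged. gIC50 is growth midway between untreated and time zero, from a 4-parameter fit.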

SJSA-1 = test: Antiproliferative activity against human SJSA-1 cells assessed as cell growth inhibition incubated for 10 days; format: functional; settings: SJSA-1, 240 h, time 10 day
A673 = test: Antiproliferative activity against human A673 cells assessed as cell growth inhibition incubated for 10 days; format: functional; settings: A673, 240 h, time 10 day; outline: as §1
[6] = target: Protein arginine N-methyltransferase 5 (Homo sapiens) (UniProt O14744); test: Inhibition of PRMT5 in human Z138 cells expressing EGFP at 1 to 100000 nM incubated for 3 to 6 days; format: cell-based; settings: dose 1-100000 nM, time 3-6 day
Sequence of Protein arginine N-methyltransferase 5 (Homo sapiens) (O14744 whole entry): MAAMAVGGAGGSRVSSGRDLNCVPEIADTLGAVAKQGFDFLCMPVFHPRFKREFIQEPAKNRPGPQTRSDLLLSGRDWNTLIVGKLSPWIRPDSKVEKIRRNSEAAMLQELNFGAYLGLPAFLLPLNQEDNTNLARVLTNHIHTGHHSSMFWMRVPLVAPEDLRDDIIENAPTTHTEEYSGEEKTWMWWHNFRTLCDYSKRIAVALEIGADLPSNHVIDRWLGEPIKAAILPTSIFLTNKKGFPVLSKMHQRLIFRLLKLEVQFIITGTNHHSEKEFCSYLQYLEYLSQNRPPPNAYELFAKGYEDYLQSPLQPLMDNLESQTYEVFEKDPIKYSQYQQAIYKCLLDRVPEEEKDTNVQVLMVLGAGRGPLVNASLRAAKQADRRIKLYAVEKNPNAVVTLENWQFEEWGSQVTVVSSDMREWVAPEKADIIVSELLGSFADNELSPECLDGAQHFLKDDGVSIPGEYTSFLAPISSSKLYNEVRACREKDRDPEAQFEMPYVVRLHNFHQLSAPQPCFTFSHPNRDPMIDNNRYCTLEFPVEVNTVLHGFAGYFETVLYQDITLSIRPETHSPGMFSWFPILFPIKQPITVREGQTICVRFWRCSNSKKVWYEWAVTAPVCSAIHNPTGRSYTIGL

[7] = Antiproliferative activity against human KHOS-240S cells assessed as cell growth inhibition incubated for 10 days; format: functional; settings: 240 h, time 10 day
Outline: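 Eurofins-panel 10-day assay in 384-well plates. Cells grown in RPMI-1640 with 10% FBS, 2 mM L-alanyl-L-glutamine and 1mM Na pyruvate, or a special medium, at 37°C in 5% CO₂. Compound added 24 h after seeding, 10-point 3.16-fold series in 0.1% DMSO. Medium replaced and compound re-dosed at 168 h. Nuclei fixed and stained after 240 h, then imaged to give a relative cell count. gIC50 is the concentration giving growth midway between untreated and time-zero counts, from a 4-parameter fit.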

SK-N-FI = test: Antiproliferative activity against human SK-N-FI cells assessed as cell growth inhibition incubated for 10 days; format: functional; settings: 240 h, time 10 day
C-33-A = test: Antiproliferative activity against human C-33-A cells assessed as cell growth inhibition incubated for 10 days; format: functional; settings: 240 h, time 10 day; outline: as §1
CAL-27 = test: Antiproliferative activity against human CAL-27 cells assessed as cell growth inhibition incubated for 10 days; format: functional; settings: CAL-27, 240 h, time 10 day; outline: as §1
DLD-1 = test: Antiproliferative activity against human DLD-1 cells assessed as cell growth inhibition incubated for 10 days; format: functional; settings: DLD-1, 240 h, time 10 day; outline: as §2
NCI-H596 = test: Antiproliferative activity against human NCI-H596 cells assessed as cell growth inhibition incubated for 10 days; format: functional; settings: NCI-H596, 240 h, time 10 day
RKO = test: Antiproliferative activity against human RKO cells assessed as cell growth inhibition incubated for 10 days; format: functional; settings: 240 h, time 10 day
[8] = target: Protein arginine N-methyltransferase 5 (Homo sapiens) (UniProt O14744); test: Inhibition of PRMT5 in human Z138 cells assessed as effect on FUBP1 level by measuring fold change by LC-MS/MS analysis relative to control; format: cell-based
[9] = Antiproliferative activity against human C32TG cells assessed as cell growth inhibition incubated for 10 days; format: functional; settings: 240 h, time 10 day; outline: as §1
L-428 = test: Antiproliferative activity against human L-428 cells assessed as cell growth inhibition incubated for 10 days; format: functional; settings: L-428, 240 h, time 10 day
SK-UT-1 = test: Antiproliferative activity against human SK-UT-1 cells assessed as cell growth inhibition incubated for 10 days; format: functional; settings: SK-UT-1, 240 h, time 10 day
SNU-5 = test: Antiproliferative activity against human SNU-5 cells assessed as cell growth inhibition incubated for 10 days; format: functional; settings: SNU-5, 240 h, time 10 day
G-401 = test: Antiproliferative activity against human G-401 cells assessed as cell growth inhibition incubated for 10 days; format: functional; settings: G-401, 240 h, time 10 day; outline: as §2
SW-403 = test: Antiproliferative activity against human SW403 cells assessed as cell growth inhibition incubated for 10 days; format: functional; settings: SW-403, 240 h, time 10 day
RPMI-8226 = test: Antiproliferative activity against human RPMI-8226 cells assessed as cell growth inhibition incubated for 10 days; format: functional; settings: RPMI-8226, 240 h, time 10 day
Hs746T = test: Antiproliferative activity against human Hs746T cells assessed as cell growth inhibition incubated for 10 days; format: functional; settings: 240 h, time 10 day
Outline: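 Eurofins panel, 384-well. Cells kept in RPMI-1640 with 10% FBS, 2 mM L-alanyl-L-glutamine and 1 mM Na pyruvate, or in a special medium, at 37°C under 5% CO2. Compound added 24 h after seeding as 10 concentrations in 3.16-fold steps, 0.1% DMSO final. Medium replaced and compound re-dosed at 168 h. After 240 h, cells fixed and nuclei stained for imaging. gIC50 = growth midway between untreated cells and time-zero count.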

U138-MG = test: Antiproliferative activity against human U138-MG cells assessed as cell growth inhibition incubated for 10 days; format: functional; settings: 240 h, time 10 day
MHH-PREB-1 = test: Antiproliferative activity against human MHH-PREB-1 cells assessed as cell growth inhibition incubated for 10 days; format: functional; settings: MHH-PREB-1, 240 h, time 10 day
769-P = test: Antiproliferative activity against human 769-P cells assessed as cell growth inhibition incubated for 10 days; format: functional; settings: 240 h, time 10 day; outline: as §1
DoTc2-4510 = test: Antiproliferative activity against human DoTc2-4510 cells assessed as cell growth inhibition incubated for 10 days; format: functional; settings: DoTc2-4510, 240 h, time 10 day; outline: as §2
HMCB cell line = test: Antiproliferative activity against human HMCB cell line assessed as cell growth inhibition incubated for 10 days; format: functional; settings: 240 h, time 10 day; outline: as §2

## CC(=O)N1CCC(Nc2cc(C(=O)NC[C@H](O)CN3CCc4ccccc4C3)ncn2)CC1 [PEMRAMETOSTAT]
Z-138 [1]
  Activity: Active
Z-138 [2]
  Activity: Dose-Dependent Effect
Z-138 [3]
  Activity: Tde

## O=C(NC[C@H](O)CN1CCc2ccccc2C1)c1ccnc(NC2CCC2)c1
[4]
  GI50: 113 nM
BPH-1
  GI50: 718 nM
[5]
  GI50: 379 nM
SW900
  GI50: 3250 nM
DMS-53
  GI50: 106 nM
SJSA-1
  GI50: 773 nM
A673
  GI50: 119 nM
[6]
  inhibition: inactive
[7]
  GI50: 124 nM
SK-N-FI
  GI50: 308 nM
C-33-A
  GI50: 228 nM
CAL-27
  GI50: 103 nM
DLD-1
  GI50: 134 nM
NCI-H596
  GI50: 188 nM
RKO
  GI50: 772 nM
[8]
  fold change (FC): -6.6
[9]
  GI50: 103 nM
L-428
  GI50: 330 nM
SK-UT-1
  GI50: 42.1 nM
SNU-5
  GI50: 110 nM
G-401
  GI50: 38.4 nM
SW-403
  GI50: 153 nM
RPMI-8226
  GI50: 58.4 nM
Hs746T
  GI50: 171 nM
U138-MG
  GI50: 43.3 nM
MHH-PREB-1
  GI50: 10000 nM
769-P
  GI50: 203 nM
DoTc2-4510
  GI50: 95.8 nM
HMCB cell line
  GI50: 666 nM
